In ChEMBL document CHEMBL3112537, “A novel series of 6-substituted 3-(pyrrolidin-1-ylmethyl)chromen-2-ones as selective monoamine oxidase (MAO) A inhibitors” (Eur J Med Chem, 2014):
Blank lines part the entries; values can stand above or below the compound they belong to. Activity calls are given as the source filed them. The rule behind the calls is not given here.

Columns and labels:
[1] = Aqueous solubility of the compound in saline solution; assay type: physicochemical
[2] = species on record: Homo sapiens; assay: Selectivity index, ratio of IC50 for human recombinant MAO-B to IC50 for human recombinant MAO-A
Outline: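 Selectivity index for MAO A = IC50(MAO B)/IC50(MAO A), with both human isoforms assayed against kynuramine substrate.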

[3] = molecular target: T1, Amine oxidase [flavin-containing] B (Homo sapiens, UniProt P27338); assay: Inhibition of human recombinant MAO-B assessed as kynuramine oxidation to 4-hydroxyquinoline after 40 mins by LC-MS/MS analysis
T1 sequence (P27338 whole entry): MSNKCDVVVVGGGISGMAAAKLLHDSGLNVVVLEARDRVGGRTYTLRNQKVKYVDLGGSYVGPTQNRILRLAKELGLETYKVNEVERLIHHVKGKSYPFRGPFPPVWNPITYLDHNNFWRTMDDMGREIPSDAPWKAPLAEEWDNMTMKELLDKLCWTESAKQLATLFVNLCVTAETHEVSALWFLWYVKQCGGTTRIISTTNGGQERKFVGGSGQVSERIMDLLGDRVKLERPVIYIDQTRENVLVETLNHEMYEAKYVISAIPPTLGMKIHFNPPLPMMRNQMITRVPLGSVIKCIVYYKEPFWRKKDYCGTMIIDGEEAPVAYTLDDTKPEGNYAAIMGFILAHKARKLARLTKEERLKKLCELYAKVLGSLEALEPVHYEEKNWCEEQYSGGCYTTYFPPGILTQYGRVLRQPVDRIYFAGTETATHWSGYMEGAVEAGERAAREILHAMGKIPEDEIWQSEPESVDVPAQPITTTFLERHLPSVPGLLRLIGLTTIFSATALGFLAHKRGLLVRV
Outline: (§1)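 Human MAO A and MAO B inhibition using kynuramine as a mixed substrate for both isoforms. IC50 is given as the mean ± SE of duplicate determinations.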

[4] = molecular target: T2, Amine oxidase [flavin-containing] A (Homo sapiens, UniProt P21397); assay: Inhibition of human recombinant MAO-A assessed as kynuramine oxidation to 4-hydroxyquinoline after 40 mins by LC-MS/MS analysis; outline: as §1
T2 sequence (P21397 whole entry): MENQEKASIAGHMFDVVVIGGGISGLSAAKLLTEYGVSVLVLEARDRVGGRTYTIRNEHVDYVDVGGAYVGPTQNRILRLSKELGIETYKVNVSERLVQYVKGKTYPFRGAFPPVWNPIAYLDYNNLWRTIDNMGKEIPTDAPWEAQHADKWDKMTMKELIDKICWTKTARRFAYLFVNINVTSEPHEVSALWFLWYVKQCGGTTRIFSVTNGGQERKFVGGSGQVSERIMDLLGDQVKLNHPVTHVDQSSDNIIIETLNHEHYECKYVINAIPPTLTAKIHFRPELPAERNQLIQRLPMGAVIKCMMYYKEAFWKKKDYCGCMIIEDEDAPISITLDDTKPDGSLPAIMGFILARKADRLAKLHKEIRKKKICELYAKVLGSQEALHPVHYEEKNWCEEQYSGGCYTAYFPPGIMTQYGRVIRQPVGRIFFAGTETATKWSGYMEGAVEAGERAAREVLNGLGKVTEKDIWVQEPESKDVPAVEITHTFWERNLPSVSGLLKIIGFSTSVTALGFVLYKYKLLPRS

[5] = Metabolic stability in rat liver microsomes assessed as compound remaining at 5 uM after 60 mins by LC-MS/MS analysis; assay type: ADME; settings: read-out: Stability
Outline: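 Incubation with rat liver microsomes, read as % of compound remaining after 60 min.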

[6] = molecular target: D(2) dopamine receptor (Homo sapiens, UniProt P14416); assay: Antagonist activity at dopamine D2 receptor (unknown origin) expressed in HEK cells co-expressing Gqi5 assessed as inhibition of dopamine-induced effect by FLIPR assay; assay type: cell-based, HEK293
[7] = molecular target: Sodium-dependent serotonin transporter (Homo sapiens) (UniProt P31645); assay: Displacement of [3H]-imipramine from human serotonin transporter at 10 uM relative to control
Outline: (§2)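 Competition binding run by a contract lab, read as % inhibition of control specific binding at a single test concentration. Radioligand per target: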

[8] = system: Rattus norvegicus; assay: In vivo inhibition of MAO-A in Sprague-Dawley rat assessed as increase in 3-methoxytyramine level in brain striatum at 43 umol/kg, sc up to 2 hrs by microdialysis method; assay type: functional, organism-based
Outline: (§3)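 Single subcutaneous dose to freely moving rats. Striatal DOPAC and 3-MT were sampled by microdialysis and measured by HPLC/EC over 2 h after dosing at time 0. Levels are expressed as % of saline control (n = 1–2).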

[9] = molecular target: Histamine H1 receptor (Homo sapiens) (UniProt P35367); assay: Displacement of histamine from human histamine H1 receptor at 1 uM relative to control; outline: as §2
[10] = molecular target: T3, 5-hydroxytryptamine receptor 1A (Homo sapiens) (UniProt P08908); assay: Displacement of [3H]8-OH-DPAT from human 5-HT1A receptor at 1 uM relative to control; outline: as §2
T3 sequence (whole entry): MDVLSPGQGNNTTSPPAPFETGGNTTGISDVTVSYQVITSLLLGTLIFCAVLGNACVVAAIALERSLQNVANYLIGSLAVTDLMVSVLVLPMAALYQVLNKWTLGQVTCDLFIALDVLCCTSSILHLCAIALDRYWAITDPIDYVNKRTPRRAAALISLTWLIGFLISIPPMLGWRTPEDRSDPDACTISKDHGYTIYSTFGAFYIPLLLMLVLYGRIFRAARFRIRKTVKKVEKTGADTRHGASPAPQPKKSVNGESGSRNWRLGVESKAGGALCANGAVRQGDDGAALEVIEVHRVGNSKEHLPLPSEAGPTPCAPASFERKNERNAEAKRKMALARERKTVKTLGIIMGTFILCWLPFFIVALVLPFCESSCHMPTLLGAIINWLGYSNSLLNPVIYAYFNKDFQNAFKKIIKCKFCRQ

[11] = molecular target: 5-hydroxytryptamine receptor 2A (Homo sapiens) (UniProt P28223); assay: Displacement of [3H]-ketanserin from human 5-HT2A receptor at 1 uM relative to control; outline: as §2
[12] = system: Rattus norvegicus; assay: In vivo inhibition of MAO-A in Sprague-Dawley rat assessed as decrease in 3,4-dihydroxyphenylacetic acid level in brain striatum at 43 umol/kg, sc up to 2 hrs by microdialysis method; assay type: functional, organism-based; outline: as §3
[13] = molecular target: Adrenergic receptor alpha-2 (Rattus norvegicus) (UniProt P22086+P19328+P22909); assay: Displacement of [3H]-RX-821002 from rat alpha-2 adrenergic receptor at 1 uM relative to control; outline: as §2
[14] = molecular target: Sodium-dependent noradrenaline transporter (Homo sapiens) (UniProt P23975); assay: Displacement of [3H]-nisoxetin from human norepinephrine transporter at 1 uM relative to control; outline: as §2
[15] = molecular target: Sodium-dependent dopamine transporter (Homo sapiens) (UniProt Q01959); assay: Displacement of [3H]BTCP from human dopamine transporter at 1 uM relative to control; outline: as §2
[16] = molecular target: Adrenergic receptor alpha-1 (Rattus norvegicus) (UniProt P15823+P23944+P43140); assay: Displacement of [3H]-prazosin from rat alpha-1 adrenergic receptor at 10 uM relative to control; outline: as §2
[17] = system: Rattus norvegicus; assay: In vivo inhibition of MAO-A in Sprague-Dawley rat assessed as 3,4-dihydroxyphenylacetic acid level in brain striatum at 100 umol/kg, sc after 1 hr by HPLC/EC analysis relative to control; assay type: functional; parameters: scale not given: the % may be the effect or the level left
Outline: (§4)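 Freely moving rats dosed subcutaneously and sacrificed 1 h later. Striatal DOPAC, 3-MT and 5-HIAA were measured post mortem and expressed as % of saline control (n = 4). Significance was by Student's t-test, P < 0.05.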

[18] = system: Rattus norvegicus; assay: In vivo inhibition of MAO-A in Sprague-Dawley rat assessed as 3-methoxytyramine level in brain striatum at 100 umol/kg, sc after 1 hr by HPLC/EC analysis relative to control; assay type: functional; parameters: scale not given: the % may be the effect or the level left; outline: as §4
[19] = system: Rattus norvegicus; assay: In vivo inhibition of MAO-A in Sprague-Dawley rat assessed as 5-hydroxyindoleacetic acid in brain striatum at 100 umol/kg, sc after 1 hr by HPLC/EC analysis relative to control; assay type: functional; parameters: scale not given: the % may be the effect or the level left; outline: as §4

Chain of D(2) dopamine receptor (P14416 whole entry): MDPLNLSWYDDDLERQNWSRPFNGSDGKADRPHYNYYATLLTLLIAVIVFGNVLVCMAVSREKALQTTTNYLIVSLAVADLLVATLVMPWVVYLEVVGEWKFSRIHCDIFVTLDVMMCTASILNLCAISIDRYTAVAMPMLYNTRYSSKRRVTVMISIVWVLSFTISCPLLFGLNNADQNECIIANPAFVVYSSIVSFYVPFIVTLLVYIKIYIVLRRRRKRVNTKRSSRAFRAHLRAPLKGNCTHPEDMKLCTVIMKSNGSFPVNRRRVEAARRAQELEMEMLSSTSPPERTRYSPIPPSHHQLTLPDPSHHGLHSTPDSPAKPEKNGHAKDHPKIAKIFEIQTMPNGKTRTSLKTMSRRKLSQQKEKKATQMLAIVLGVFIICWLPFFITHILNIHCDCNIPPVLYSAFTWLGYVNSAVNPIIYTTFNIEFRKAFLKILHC
Chain of Sodium-dependent serotonin transporter (Homo sapiens) (P31645 whole entry, looked up): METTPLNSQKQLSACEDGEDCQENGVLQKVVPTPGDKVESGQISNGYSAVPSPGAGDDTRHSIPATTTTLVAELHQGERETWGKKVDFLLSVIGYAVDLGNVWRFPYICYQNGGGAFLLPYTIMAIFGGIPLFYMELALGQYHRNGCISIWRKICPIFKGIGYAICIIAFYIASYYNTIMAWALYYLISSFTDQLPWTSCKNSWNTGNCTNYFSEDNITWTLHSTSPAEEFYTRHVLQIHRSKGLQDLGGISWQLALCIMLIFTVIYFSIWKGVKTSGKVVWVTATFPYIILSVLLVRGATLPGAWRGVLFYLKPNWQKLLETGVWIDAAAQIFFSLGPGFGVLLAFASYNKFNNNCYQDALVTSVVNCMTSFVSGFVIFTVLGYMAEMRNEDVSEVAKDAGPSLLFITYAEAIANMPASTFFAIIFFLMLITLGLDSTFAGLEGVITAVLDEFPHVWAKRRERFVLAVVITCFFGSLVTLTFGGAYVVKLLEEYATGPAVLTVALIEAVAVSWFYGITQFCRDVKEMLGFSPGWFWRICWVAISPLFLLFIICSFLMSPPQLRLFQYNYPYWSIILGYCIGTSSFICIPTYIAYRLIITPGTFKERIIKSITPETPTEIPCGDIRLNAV
Chain of Histamine H1 receptor (Homo sapiens) (P35367 whole entry): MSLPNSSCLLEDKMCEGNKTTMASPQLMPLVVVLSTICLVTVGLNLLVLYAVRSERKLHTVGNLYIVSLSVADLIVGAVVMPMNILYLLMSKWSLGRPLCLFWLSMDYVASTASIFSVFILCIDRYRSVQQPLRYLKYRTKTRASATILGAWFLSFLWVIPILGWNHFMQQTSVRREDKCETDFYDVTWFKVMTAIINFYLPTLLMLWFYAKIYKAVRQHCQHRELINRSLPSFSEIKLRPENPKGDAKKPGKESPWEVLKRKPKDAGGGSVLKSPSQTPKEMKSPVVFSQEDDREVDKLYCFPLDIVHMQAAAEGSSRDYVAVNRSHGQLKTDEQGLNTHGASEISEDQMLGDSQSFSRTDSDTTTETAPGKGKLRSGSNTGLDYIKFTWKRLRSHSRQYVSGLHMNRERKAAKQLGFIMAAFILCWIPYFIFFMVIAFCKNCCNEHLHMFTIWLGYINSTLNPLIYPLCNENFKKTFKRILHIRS
Chain of Sodium-dependent dopamine transporter (Homo sapiens) (Q01959 whole entry): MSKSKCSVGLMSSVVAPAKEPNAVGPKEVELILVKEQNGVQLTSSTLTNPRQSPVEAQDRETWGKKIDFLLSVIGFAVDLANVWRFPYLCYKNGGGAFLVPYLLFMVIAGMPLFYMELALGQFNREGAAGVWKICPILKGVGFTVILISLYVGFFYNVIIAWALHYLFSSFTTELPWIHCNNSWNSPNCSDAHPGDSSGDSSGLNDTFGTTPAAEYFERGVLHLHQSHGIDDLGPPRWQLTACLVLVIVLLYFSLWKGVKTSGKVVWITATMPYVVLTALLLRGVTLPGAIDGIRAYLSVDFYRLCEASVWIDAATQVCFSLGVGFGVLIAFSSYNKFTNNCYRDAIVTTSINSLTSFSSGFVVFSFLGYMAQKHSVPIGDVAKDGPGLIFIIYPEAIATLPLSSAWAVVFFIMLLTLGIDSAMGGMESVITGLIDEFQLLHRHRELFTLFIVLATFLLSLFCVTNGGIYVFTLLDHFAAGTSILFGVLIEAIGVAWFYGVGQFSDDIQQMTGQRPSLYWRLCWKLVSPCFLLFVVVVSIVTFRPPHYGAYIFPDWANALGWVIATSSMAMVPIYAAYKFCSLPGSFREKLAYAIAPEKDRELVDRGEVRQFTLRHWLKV
Chain of 5-hydroxytryptamine receptor 2A (Homo sapiens) (P28223 whole entry): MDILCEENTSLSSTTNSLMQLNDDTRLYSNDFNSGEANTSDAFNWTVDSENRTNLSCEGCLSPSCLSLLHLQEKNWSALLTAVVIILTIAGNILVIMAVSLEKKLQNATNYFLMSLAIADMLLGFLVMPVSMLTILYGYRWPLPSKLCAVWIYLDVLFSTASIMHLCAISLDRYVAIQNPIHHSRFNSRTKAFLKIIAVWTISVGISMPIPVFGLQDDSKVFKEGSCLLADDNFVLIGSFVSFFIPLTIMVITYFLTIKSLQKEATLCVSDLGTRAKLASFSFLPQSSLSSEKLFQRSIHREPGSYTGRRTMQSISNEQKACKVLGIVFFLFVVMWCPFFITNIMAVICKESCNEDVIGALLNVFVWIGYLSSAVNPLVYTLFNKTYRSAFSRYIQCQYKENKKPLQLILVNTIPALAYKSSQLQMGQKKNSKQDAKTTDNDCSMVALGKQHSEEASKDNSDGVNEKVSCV
Chain of Sodium-dependent noradrenaline transporter (Homo sapiens) (P23975 whole entry): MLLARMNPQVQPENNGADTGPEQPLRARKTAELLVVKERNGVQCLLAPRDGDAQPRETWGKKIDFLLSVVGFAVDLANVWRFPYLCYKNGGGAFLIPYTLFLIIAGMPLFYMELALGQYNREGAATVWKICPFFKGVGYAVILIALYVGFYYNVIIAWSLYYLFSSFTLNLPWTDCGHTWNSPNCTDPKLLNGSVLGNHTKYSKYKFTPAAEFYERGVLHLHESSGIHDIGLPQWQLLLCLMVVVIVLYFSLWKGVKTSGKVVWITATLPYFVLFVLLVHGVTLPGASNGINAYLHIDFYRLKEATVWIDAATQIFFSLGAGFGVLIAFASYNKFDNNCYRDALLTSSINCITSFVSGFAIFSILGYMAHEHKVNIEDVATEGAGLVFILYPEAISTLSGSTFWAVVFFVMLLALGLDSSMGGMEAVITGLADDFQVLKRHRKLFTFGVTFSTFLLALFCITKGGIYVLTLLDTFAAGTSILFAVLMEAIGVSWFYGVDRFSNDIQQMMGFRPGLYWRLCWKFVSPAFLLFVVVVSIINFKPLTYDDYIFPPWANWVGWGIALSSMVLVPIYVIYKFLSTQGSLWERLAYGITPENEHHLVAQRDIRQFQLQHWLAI

solubility [1]: > 5000 µg/mL
Compound: Cl.Nc1ccc2oc(=O)c(CN3CCCC3)cc2c1

solubility [1]: > 5000 µg/mL
Compound: Cl.O=c1oc2ccccc2cc1CN1CCCC1

Ratio IC50 [2]: 3.6
Compound: CCCNCc1cc2ccccc2oc1=O

Ratio IC50 [2]: > 15.8
Compound: O=c1oc2ccccc2cc1CN1CCCC1

IC50 [3]: 7.34 µM
IC50 [4]: 1.95 µM
Ratio IC50 [2]: 3.7
Compound: CCCCOc1ccc2oc(=O)c(CNCC)cc2c1

solubility [1]: > 5000 µg/mL
Compound: Cl.O=c1oc2ccc(C(F)(F)F)cc2cc1CN1CCCC1

IC50 [3]: > 100 µM
IC50 [4]: 4.24 µM
remaining at 1 h, 5 µM [5]: 3%
IC50 [6]: > 26 µM
Ratio IC50 [2]: > 23.5
Compound: O=c1oc2ccc(OC(F)(F)F)cc2cc1CN1CCCC1

inhibition [7]: 1%
inhibition [9]: 13%
inhibition [10]: 0%
inhibition [11]: -4%
inhibition [13]: 2%
inhibition [14]: -2%
inhibition [15]: 0%
Ratio IC50 [2]: > 26.5
inhibition [16]: 4%
Compound: Nc1ccc2oc(=O)c(CN3CCCC3)cc2c1
inhibition [8]: Active
inhibition [12]: Active

solubility [1]: > 5000 µg/mL
Compound: CCCNCc1cc2ccccc2oc1=O.Cl

solubility [1]: > 5000 µg/mL
Compound: Br.O=c1oc2ccc(O)cc2cc1CN1CCCC1

IC50 [3]: > 100 µM
IC50 [4]: 8.46 µM
IC50 [6]: > 30 µM
Compound: O=c1oc2ccc(C(F)(F)F)cc2cc1CN1CCCC1
Activity [17]: 77%
Activity [18]: 88%
Activity [19]: 104%

IC50 [3]: > 100 µM
IC50 [4]: > 100 µM
IC50 [6]: > 30 µM
Compound: O=c1oc2ccc([N+](=O)[O-])cc2cc1CN1CCCC1
Activity [17]: 105%
Activity [18]: 75%
Activity [19]: 118%

Ratio IC50 [2]: > 22.3
Compound: COc1ccc2oc(=O)c(CN3CCCC3)cc2c1
